Assay results published in ChEMBL document CHEMBL4007461, “Synthesis, Antiviral Potency, in Vitro ADMET, and X-ray Structure of Potent CD4 Mimics as Entry Inhibitors That Target the Phe43 Cavity of HIV-1 gp120” (J Med Chem, 2017).

Columns and labels:
[1] = (§1) Cytotoxicity against human TZM-bl cells incubated for 3 days by XTT assay; format: cell-based; settings: TZM-bl cells
In short: (§2)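 TZM-bl cells, 1 x 10^4/well, cultured overnight at 37 °C. Compounds added at graded concentrations for three days.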

[2] = test system: Human immunodeficiency virus 1; assay: Antiviral activity against X4 tropic HIV1 HXB2 infected in human TZM-bl cells pretreated with virus for 30 mins followed by 3 days incubation with cells by luciferase reporter gene based single cycle infection assay; format: functional, cell-based
In short: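 TZM-bl cells (1 x 10^4/well) were cultured overnight at 37 °C. HXB2-Env pseudovirus was preincubated 30 min with graded compound concentrations, then added to the cells for 3 days. Cells were washed and lysed, and luciferase was read. IC50 came from percent inhibition.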

[3] = test system: Human immunodeficiency virus 1; assay: Antiviral activity against HIV1 3B infected in human MT2 cells assessed as inhibition of p24 antigen production pretreated with virus for 30 mins followed by 4 days incubation with cells by sandwich ELISA based multicycle infection assay; format: functional, cell-based
In short: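 MT-2 cells were infected with HIV-1 IIIB at 100 TCID50 and preincubated 30 min with graded compound concentrations. Medium was replaced next day. Supernatants were collected 4 days post-infection, lysed with equal volume 5% Triton X-100, and p24 was measured by sandwich ELISA. IC50 came from percent inhibition of p24.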

[4] = (§3) Cytotoxicity against human MT2 cells incubated for 4 days by XTT assay; format: cell-based; settings: MT2 cells
In short: (§4)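 Run alongside the MT-2 multicycle infection assay. Compound at graded concentrations mixed with an equal volume of MT-2 cells (10^5 cells/ml). Medium replaced next day and culture continued four days.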

TZM = assay: as §1; format: cell-based; settings: tzm, 72 h; in short: as §2
MT2 = assay: as §3; format: cell-based; settings: mt2, 96 h, 96 h; in short: as §4
[5] = Human immunodeficiency virus 1, 3B, MT2
[6] = Human immunodeficiency virus 1, HXB2, TZM-bl

Row | Structure (SMILES) | CC50 at 72 h [1] | IC50 [2] | IC50 [3, 5] | CC50 at 96 h [4] | IC50 [2, 6] | CC50 (TZM) | IC50 [3] | CC50 (MT2)
1 | CNCCC(NC(=O)c1ccc(-c2ccc(F)c(Cl)c2)[nH]1)c1nc(C)c(CO)s1 (stereo in doubt; 65A) | 22 µM | 1.5 µM | 3.9 µM | 22.6 µM | – | – | – | –
2 | CNCCC(NC(=O)c1ccc(-c2ccc(F)c(C)c2)[nH]1)c1nc(C)c(CO)s1 (stereo in doubt; 66A) | 38.9 µM | – | 4.1 µM | 25.9 µM | 4.1 µM | – | – | –
3 | Cc1cc(-c2ccc(C(=O)NC(CCN)c3nc(C)c(CO)s3)[nH]2)ccc1F (stereo in doubt; 63A) | 33 µM | – | 1.8 µM | 35.8 µM | 5.7 µM | – | – | –
4 | CNCC(NC(=O)c1ccc(-c2ccc(C)c(F)c2)[nH]1)c1nc(C)c(CO)s1 (stereo in doubt; 43A) | 33.5 µM | – | 1.1 µM | 34.4 µM | – | – | – | –
5 | Cc1nc(C(CCN)NC(=O)c2ccc(-c3ccc(F)c(Cl)c3)[nH]2)sc1CO (stereo in doubt; 62A) | 25.5 µM | – | 7.8 µM | 25.1 µM | 6.6 µM | – | – | –
6 | NCC(NC(=O)c1ccc(-c2cc(F)c(Cl)c(F)c2)[nH]1)c1ncc(CO)s1 (stereo in doubt; 84B) | – | – | – | – | – | 20.6 µM | 0.97 µM | 17.4 µM
7 | CNCC(NC(=O)c1ccc(-c2cc(F)c(Cl)c(F)c2)[nH]1)c1ncc(CO)s1 (stereo in doubt; 88A) | 10.4 µM | – | 0.36 µM | 14 µM | 0.36 µM | – | – | –
8 | CNCC(NC(=O)c1ccc(-c2cc(F)c(Cl)c(F)c2)[nH]1)c1ncc(CO)s1 (stereo in doubt; 88B) | – | 0.42 µM | – | – | – | 13.9 µM | – | 11.9 µM
9 | COc1cc(C(=O)NC(CN)c2nc(C)c(CO)s2)[nH]c1-c1ccc(Cl)cc1 (stereo in doubt; 29B) | – | 16.9 µM | – | – | – | 16.4 µM | – | 15.7 µM
10 | Cc1ccc(-c2ccc(C(=O)NC(CN)c3ncc(CO)s3)[nH]2)cc1F (stereo in doubt; 83A) | 39.2 µM | – | – | 35.2 µM | – | – | 1.6 µM | –
11 | Cc1nc(C(CN)NC(=O)c2ncc(-c3ccc(Cl)cc3)[nH]2)sc1CO (stereo in doubt; 30B) | – | 35 µM | – | – | – | – | – | –
12 | Cc1cc(-c2ccc(C(=O)NC(CCN(C)C)c3nc(C)c(CO)s3)[nH]2)ccc1F (stereo in doubt; 69A) | 23.7 µM | 1.9 µM | 2.1 µM | 25.1 µM | – | – | – | –
13 | Cc1nc(C(CN(C)C)NC(=O)c2ccc(-c3ccc(Cl)c(F)c3)[nH]2)sc1CO (stereo in doubt; 45A) | > 40 µM | – | > 20 µM | > 40 µM | 16.7 µM | – | – | –
14 | Cc1nc(C(CN)NC(=O)c2ccc(-c3ccc(Cl)cc3)n2C)sc1CO (stereo in doubt; 26A) | 36.7 µM | – | > 25 µM | 26.6 µM | 25.8 µM | – | – | –
15 | Cc1nc(C(CN)NC(=O)c2ccc(-c3ccc(F)c(F)c3)[nH]2)sc1CO (stereo in doubt; 25A) | 57.3 µM | – | 6 µM | 61.2 µM | 3.4 µM | – | – | –
16 | CNCC(NC(=O)c1ccc(-c2ccc(Cl)c(F)c2)[nH]1)c1ncc(CO)s1 (stereo in doubt; 86A) | 17.4 µM | – | 3.9 µM | 18.4 µM | 1.4 µM | – | – | –
17 | COc1ccc(-c2ccc(C(=O)NC(CN)c3ncc(CO)s3)[nH]2)cc1OC (centres undefined) | > 50 µM | – | > 50 µM | > 50 µM | > 50 µM | – | – | –
18 | CNCC(NC(=O)c1ccc(-c2ccc(Cl)c(F)c2)[nH]1)c1nc(C)c(CO)s1 (stereo in doubt; 42B) | – | – | – | – | – | 21.3 µM | 2 µM | 18.1 µM

Row | Structure (SMILES) | CC50 at 72 h [1] | IC50 [2] | IC50 [3, 5] | CC50 at 96 h [4] | IC50 [2, 6] | CC50 (TZM) | IC50 [3] | CC50 (MT2)
19 | Cc1nc(C(CN)NC(=O)c2ccc(-c3ccc(F)c(F)c3)[nH]2)sc1CO (stereo in doubt; 25B) | – | – | – | – | – | 58.6 µM | 4.8 µM | 64.6 µM
20 | CNCCC(NC(=O)c1ccc(-c2cccc(Cl)c2)[nH]1)c1nc(C)c(CO)s1 (stereo in doubt; 64A) | 23 µM | – | 7.8 µM | 25.1 µM | 6.3 µM | – | – | –
21 | COc1cc(C(=O)NC(CN)c2nc(C)c(CO)s2)[nH]c1-c1ccc(Cl)cc1 (stereo in doubt; 29A) | 25.4 µM | – | > 24 µM | 25 µM | 22.2 µM | – | – | –
22 | NCC(NC(=O)c1ccc(-c2ccc(Cl)c(F)c2)[nH]1)c1ncc(CO)s1 (stereo in doubt; 82A) | 37.4 µM | – | 0.94 µM | 32 µM | 1.1 µM | – | – | –
23 | Cc1nc(C(CN)NC(=O)c2cnc(-c3ccc(Cl)cc3)[nH]2)sc1CO (centres undefined) | > 51 µM | – | > 26 µM | > 51 µM | > 51 µM | – | – | –
24 | Cc1nc(C(CCN(C)C)NC(=O)c2ccc(-c3cccc(Cl)c3)[nH]2)sc1CO (stereo in doubt; 67A) | 29.4 µM | – | 13.8 µM | 26 µM | 10.4 µM | – | – | –
25 | NCC(NC(=O)c1ccc(-c2ccc(Cl)cc2)[nH]1)c1ncc(CO)s1 (stereo in doubt; 81A) | 38 µM | – | 1.4 µM | 35.6 µM | 1.3 µM | – | – | –
26 | CNCC(NC(=O)c1ccc(-c2ccc(Cl)cc2)[nH]1)c1nc(C)c(CO)s1 (stereo in doubt; 41B) | – | – | – | – | – | 31.7 µM | 3.1 µM | 26.4 µM
27 | Cc1nc(C(CCN(C)C)NC(=O)c2ccc(-c3ccc(F)c(Cl)c3)[nH]2)sc1CO (stereo in doubt; 68A) | 21.3 µM | – | 3.7 µM | 19.1 µM | 1.5 µM | – | – | –
28 | Cc1cc(-c2ccc(Cl)cc2)[nH]c1C(=O)NC(CN)c1nc(C)c(CO)s1 (stereo in doubt; 27A) | 26.4 µM | – | 3.9 µM | 20.2 µM | 1.1 µM | – | – | –
29 | Cc1cc(C(=O)NC(CN)c2nc(C)c(CO)s2)[nH]c1-c1ccc(Cl)cc1 (stereo in doubt; 28B) | – | – | – | – | – | 5.2 µM | 6.1 µM | 4.1 µM
30 | CNCC(NC(=O)c1ccc(-c2ccc(C)c(F)c2)[nH]1)c1ncc(CO)s1 (stereo in doubt; 87A) | 22.3 µM | – | – | 26.6 µM | 2 µM | – | 4.4 µM | –
31 | CNCC(NC(=O)c1ccc(-c2ccc(Cl)cc2)[nH]1)c1nc(C)c(CO)s1 (stereo in doubt; 41A) | 28.4 µM | – | 5.5 µM | 27.2 µM | – | – | – | –
32 | Cc1nc(C(CN(C)C)NC(=O)c2ccc(-c3ccc(Cl)cc3)[nH]2)sc1CO (centres undefined) | > 40 µM | – | > 40 µM | > 40 µM | > 40 µM | – | – | –
33 | CNCC(NC(=O)c1ccc(-c2ccc(Cl)c(F)c2)[nH]1)c1nc(C)c(CO)s1 (stereo in doubt; 42A) | 20.6 µM | – | 2.4 µM | 21.7 µM | 1.6 µM | – | – | –
34 | Cc1ccc(-c2ccc(C(=O)NC(CN(C)C)c3nc(C)c(CO)s3)[nH]2)cc1F (centres undefined) | > 40 µM | – | > 20 µM | > 40 µM | > 40 µM | – | – | –
35 | Cc1nc(C(CN(C)C)NC(=O)c2ccc(-c3ccc(Cl)c(F)c3)[nH]2)sc1CO (stereo in doubt; 45B) | – | 19 µM | – | – | – | – | 19.2 µM | –
36 | Cc1nc(C(CN)NC(=O)c2ncc(-c3ccc(Cl)cc3)[nH]2)sc1CO (stereo in doubt; 30A) | > 51 µM | – | > 26 µM | > 51 µM | 51 µM | – | – | –
